# Screens as filed in PubChem BioAssay.
# In the library only some 1.5% were active in any assay of this set; here they are far more common.
# EBNA-1 inh = blocks EBNA-1 binding to DNA. EBNA-1 DNA binding, fluorescence polarization. inhibition, % at 14.8 µM. hit rate 0.34% among 300,000. AID 1950; in the data active means inhibition above about 28%
# HNF4A DNA FP = change in binding of human HNF4 alpha to DNA; P41235; HNF4a-FITC DNA binding, fluorescence polarization, 1 h; activity change, % at 10 µM; hit rate 0.3% among 360,000; in the data active means activity change above about 30%, passing the limit was not always enough
# ZTA counter = blocks Epstein-Barr virus ZTA, an EBNA-1 counter-screen; ZTA-DNA binding, fluorescence polarization; inhibition, % at 11 µM; P03206; AID 2234; hit rate 0.15% among 320,000; in the data active means inhibition above about 33%
# Target sequence (P03206 whole entry, looked up): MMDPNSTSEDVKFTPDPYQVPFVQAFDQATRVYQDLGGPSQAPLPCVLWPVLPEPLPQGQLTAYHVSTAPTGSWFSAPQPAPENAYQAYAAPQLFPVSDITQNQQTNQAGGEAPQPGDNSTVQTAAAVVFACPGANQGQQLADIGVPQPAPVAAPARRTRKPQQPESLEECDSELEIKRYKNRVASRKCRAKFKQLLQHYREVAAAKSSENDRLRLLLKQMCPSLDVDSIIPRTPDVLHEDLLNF
# A1 inh = inhibitors of the anti-apoptotic protein A1, read as caspase activation. hit rate 0.066% among 330,000. MEF A1-2A-BIM cells, Caspase-Glo 3/7 luminescence, 3 h; percent of clofoctol response, vehicle zero. caspase activation, % (test concentration not listed);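 active means over half of replicate activation scores above 10%, or exactly half above 10 with the replicate mean above 10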
# LANA-H2B inh = blocks KSHV LANA binding to histone H2A/H2B; Q9QR71; cell-free LANA-H2A/H2B peptide, fluorescence polarization; inhibition, % (no concentration beside the values); hit rate 0.6% among 320,000; AID 2629; in the data active means inhibition mostly above about 10%, no sharp cut-off; inactive means mostly below about 6.7%
# CSN deneddyl inh = CSN deneddylation inhibition; Q92905; Purified CSN, SCF-Nedd8-OG deneddylation, fluorescence polarization; inhibition, % at 12.5 µM; hit rate 0.38% among 360,000; AID 651999;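 active means pattern-corrected inhibition above about 35%, with an unprinted fluorescence ratio check between 0.5 and 1.5, limit read from the data, passing the limit was not always enough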;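 further: 0% = enzyme with substrate and 100% = substrate without enzyme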
# Target sequence (Q92905 whole entry, looked up, one chain of several): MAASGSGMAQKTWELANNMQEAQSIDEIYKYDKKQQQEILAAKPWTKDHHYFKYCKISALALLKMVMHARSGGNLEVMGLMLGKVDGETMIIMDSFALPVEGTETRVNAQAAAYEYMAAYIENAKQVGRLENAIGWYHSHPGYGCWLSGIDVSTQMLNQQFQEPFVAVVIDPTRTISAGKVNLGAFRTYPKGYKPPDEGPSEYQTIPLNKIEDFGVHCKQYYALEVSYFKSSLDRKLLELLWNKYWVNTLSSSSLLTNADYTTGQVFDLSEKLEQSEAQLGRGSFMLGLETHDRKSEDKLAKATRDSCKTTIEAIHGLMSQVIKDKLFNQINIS
#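 Schedule: reaction 90 min, room temperature / Assay system: HEK293T-derived human Csn5 enzyme / Input: Csn5 at 0.24 nM final / Measure: inhibition of Csn5 cleavage, % / Control set: substrate-only high control, full reaction low control / Technique: fluorescence polarization of the substrate / Buffer or medium: Tris/NaCl/DTT buffer, pH 7.5 / Reagent: SCFSkp2-Nedd8OG substrate at 10 nM final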
# The depositor's hits bear a star; . = not tested or not shown; + = active, no number.
SMILES,EBNA-1 inh,HNF4A DNA FP,ZTA counter,A1 inh,LANA-H2B inh,CSN deneddyl inh
CSc1nnc(-c2ccc(S(=O)(=O)N3CCCCC3)cc2)o1,-3,0,-20,0,-1,-2
Cc1cccc(C)c1OC(=O)CN1C(=O)c2ccccc2C1=O,-3,-4,-11,0,3,2
COc1ccc(CCNC(=O)CC2C(=O)NCCN2CC(C)(C)C)cc1 (stereo not drawn),-1,2,-6,0,-1,7
COc1cccc2c1C(=O)c1c(O)c3c(c(O)c1C2=O)CC(O)(C(=O)CO)CC3OC1CC(N(C)C)C(O)C(C)O1 (stereo not drawn),.,-47,.,.,.,-73
O=C1c2cccc3c(O)ccc(c23)C(=O)N1c1ccc(Cl)cc1,-9,-100,-13,-3,23*,-76
O=C(O)CSc1nc2ccc(Br)cc2[nH]1,.,4,.,.,.,70*
O=C(NC1CCN(Cc2ccc(Cl)cc2)CC1)c1cn(-c2ccccc2)nc1-c1cccnc1,.,3,5,1,3,3
COC(=O)/C(C#N)=C/c1ccc(OC(=O)c2ccccn2)cc1,6,45*,0,-3,0,5
Cc1nonc1OCCNCCNc1ccccc1[N+](=O)[O-],4,4,2,1,24*,0
CCOc1ccc(C(=O)N[C@H](C(=O)Nc2cccc(S(=O)(=O)N3CCCCC3)c2)C(C)C)cc1,42*,2,-13,0,1,7
COc1nnc(-c2ccc(N3CCCCC3)c(N)c2)c2ccccc12,8,5,-10,-1,2,110*
C=CCc1ccc(OCC(O)CN2CCCCC2)c(OC)c1 (stereo not drawn),-4,50*,-17,-1,0,1
Cc1ccc(NC(=O)c2noc3c2CCCCC3)cc1,-8,-2,-13,-4,8.5*,0
CC(C)c1ccc(-c2nnc(SCC(=O)NC3CC3)n2C)cc1,-4,1,-18,-1,-5,1
COCCNC(=O)C1(C)CCCN(C(=O)c2cccc(Cl)c2)C1 (stereo not drawn),.,0,.,.,.,0
Cc1ccc(-c2csc(NC(=O)CCNC(=O)c3ccco3)n2)cc1,-4,40*,6,1,5,-2
Cc1ccc(S(=O)(=O)N2CCC(C(=O)N3CCCC(C(F)(F)F)C3)CC2)cc1C (stereo not drawn),1,-1,15,1,1,1
C=CC(=O)Nc1cccc(Nc2nc(N[C@H]3CC[C@H](N(C)C)CC3)nc3c2ncn3C(C)C)c1,.,40,.,.,.,112*
Cc1ccccc1OCC1CN(CN2CCOCC2)C(=O)O1 (stereo not drawn),-8,0,11,-1,24*,-2
CCOC(=O)C1=C(C)NC(C)=C(C(=O)OCC)C1C(=O)OCC(=O)NCCc1ccc(S(N)(=O)=O)cc1,0,-1,8,1,3,-1
O=C(OCCN1C(=O)c2cccc3c(N4CCOCC4)ccc(c23)C1=O)c1cccc(Cl)c1,10,.,10,0,37*,.
CSCCC(NS(=O)(=O)/C=C/c1ccccc1)C(=O)NCCc1ccc(S(N)(=O)=O)cc1 (stereo not drawn),-8,6,-2,1,-2,-6
O=C1CC(=O)Nc2cc(S(=O)(=O)N3CCOc4ccc(Cl)cc43)ccc2N1,-3,6,-20,-1,31*,-2
Cc1cc(Cl)ccc1-c1nc(NC(C)C)nc2ccsc12,.,-3,.,.,.,-7
CCOC(=O)N1CCC(NC(=O)c2cc(C(=O)Nc3ccc(S(=O)(=O)N4CCOCC4)cc3)ccc2CO)CC1,1,-2,-17,0,17*,2
SMILES,EBNA-1 inh,HNF4A DNA FP,ZTA counter,A1 inh,LANA-H2B inh,CSN deneddyl inh
Cc1cc(C(=O)CSc2nc3ccccc3n2CCC#N)c(C)n1Cc1cccs1,34*,0,17,0,0,3
O=C(NCCNc1ccc(Cl)cc1[N+](=O)[O-])c1cccnc1,9,1,5,1,12*,-1
Cc1cc(C)c2cc(C#N)c(NCCNC(=O)c3cccnc3)nc2c1,.,3,.,.,.,-2
NC1=NC[C@H](Cc2ccccc2)N1CCc1cccc(F)c1,6,10,7,1,0,63*
Cc1ccc(C(=O)OCC(=O)c2ccc(S(=O)(=O)N3CCCCC3)cc2)o1,-16,-2,-11,1,-1,-5
COCC(C)NC(=O)c1cc(-c2ccccc2OC)on1 (stereo not drawn),5,0,7,1,21*,-6
O=C(COC(=O)c1ccc(CSc2ccc(Cl)cc2)cc1)Nc1ccccc1,29*,-1,3,-2,0,-17
CCN(CC)c1ccc2cc(C(=O)NCc3ccc(F)cc3)c(=N)oc2c1,4,65,13,2,-11,7
CCc1ccc(NC(=O)c2noc3c2CCCCC3)cc1,-2,0,1,-1,-8,-2
COc1cc2c(cc1OC)C(c1cccc(C)c1)CC(=O)N2 (stereo not drawn),5,-3,-6,0,47*,-12
Cc1ccccc1NC(=O)Cc1nc(COC(=O)COc2ccc(C(C)(C)C)cc2)cs1,.,3,-2,0,17*,-1
CS(=O)(=O)c1ncc(Cl)c(C(=O)Nc2ccc(OC(F)F)cc2)n1,-1,4,12,18*,-3,-2
CC(C(=O)Nc1ccc(S(=O)(=O)N2CCCCC2)cc1)N1CCN(c2ccccn2)CC1 (stereo not drawn),0,.,10,1,138*,.
CC(C)(CC(=O)O)CC(=O)Nc1cc(C(F)(F)F)cc(C(F)(F)F)c1,-12,0,3,1,0,4
O=C(Nc1ccc(Cl)cc1)NC1CCCCC1Cc1ccco1 (stereo not drawn),0,2,2,0,-5,0
CCc1nc2ccc(C(=O)NC3CCN(Cc4ccccc4)CC3)cn2c1N(C)Cc1cc2ccccc2s1,.,0,.,.,.,-1
CN1CCc2c(sc3c2C(=O)NC(c2ccco2)N3)C1 (stereo not drawn),9,-13,17,1,-10,10
S=C(NCc1ccco1)Nc1ccc(Oc2ccc(Cl)cc2)cc1,-6,0,1,-1,-7,4
CCOC(=O)C1(C)CCN1C(=O)c1cncc(Br)c1 (stereo not drawn),.,-1,.,.,.,-4
Cc1cc2ncn(/N=C/c3ccc([N+](=O)[O-])o3)c2cc1C,4,7,0,0,-2,11
Cc1ccccc1NC1=C/C(=N\S(=O)(=O)c2ccc(C(=O)O)cc2)c2ccccc2C1=O,-9,2,57*,0,1,27
COc1ccc(-c2sc3cc(OC)c(OC)cc3c2-c2ccc(O)cc2)cc1,.,2,.,0,+,5
